Screens: PubChem BioAssay, The Scripps Research Institute Molecular Screening Center
PAD4 inh: inhibitors of human PAD4 | AID 485272 | inhibition, % at 6.36 µM | actives 0.41% (n = 330,000) | recombinant PAD4, RCA probe fluorescence polarization;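 active = percent inhibition above a cutoff equal to the mean of all tested compounds plus 3 SD, cut at about 15% in these data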
PRMT1 inh: PRMT1 (human) inhibition, primary screen; recombinant PRMT1, activity-based probe fluorescence polarization; actives 1.3% (n = 370,000); Q99873; AID 652257; inhibition, % at 2.79 µM;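 active = inhibition above about 21% made by adding two undisclosed values, limit read from the data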
Target sequence (Q99873 whole entry, looked up): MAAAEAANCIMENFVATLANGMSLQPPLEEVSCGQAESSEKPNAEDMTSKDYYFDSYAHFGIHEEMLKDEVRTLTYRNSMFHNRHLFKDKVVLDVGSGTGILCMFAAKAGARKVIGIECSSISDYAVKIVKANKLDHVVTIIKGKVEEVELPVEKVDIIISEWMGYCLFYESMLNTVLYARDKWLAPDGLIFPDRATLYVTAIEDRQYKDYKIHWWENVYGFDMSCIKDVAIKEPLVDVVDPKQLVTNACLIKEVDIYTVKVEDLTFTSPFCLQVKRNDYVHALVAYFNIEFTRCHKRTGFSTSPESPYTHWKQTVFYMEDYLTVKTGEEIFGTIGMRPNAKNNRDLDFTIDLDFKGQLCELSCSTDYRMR
SIAE inh: blocks human sialic acid acetylesterase; SIAE FP-Rh probe binding, fluorescence polarization; inhibition, % at 9.66 µM; actives 0.69% (n = 370,000); AID 1053197;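 active = inhibition above a cutoff: mean of compounds within the control limits plus 3 SD of those, cut at about 17% in these data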
GSTO1 counter: counter-screen for RBBP9 inhibitors: inhibitors of human GSTO1; recombinant GSTO1, activity-based probe fluorescence polarization; inhibition, % at 5.96 µM; actives 1.1% (n = 300,000);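 active = inhibition above the campaign mean inhibition plus 3 SD, cut at about 35% in these data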
RBBP9 inh: blocks human serine hydrolase RBBP9 | O75884 | recombinant RBBP9, FP-Rh probe fluorescence polarization | inhibition, % at 7.94 µM | actives 0.2% (n = 220,000) | AID 1515;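 active = inhibition above the campaign mean of all tested compounds plus 3 SD, cut at about 14% in these data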
Target sequence (O75884 whole entry, looked up): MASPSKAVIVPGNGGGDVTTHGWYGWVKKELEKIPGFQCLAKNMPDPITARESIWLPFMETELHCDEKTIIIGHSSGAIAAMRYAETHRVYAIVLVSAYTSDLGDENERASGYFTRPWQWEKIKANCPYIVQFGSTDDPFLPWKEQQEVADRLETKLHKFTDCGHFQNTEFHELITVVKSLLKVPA
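Controls: DMSO-treated enzyme wells and wells lacking RBBP9 | Material: RBBP9 protein | Technique: Fluorescence polarization | Replication: Single well per compound, no replicates | Buffer or medium: Tris-NaCl-Pluronic buffer, pH 8.0 | Timing: 30 min compound preincubation, 45 min probe labeling, 25 °C | Read-out basis: Percent inhibition from mP, scaled between DMSO and no-protein wells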
PRMT1 inh conf: confirmation of human PRMT1 inhibitors | shares compounds with PRMT1 inh | recombinant His-PRMT1, activity-based probe fluorescence polarization | inhibition, % at 2.79 µM | actives 42% (n = 3,300) | AID 687036;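 active = mean inhibition across replicates above the hit cutoff derived for the earlier primary screen, cut at about 22% in these data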
Of the large screens only hits and unclear results are named; the others gave an inactive call (follow-up assays come after a bar, where shown). A selection: hits, their analogues and other compounds. The true share with any hit is near 2.7%.

CCCCc1ccc(CC(=O)Nc2cc(S(=O)(=O)N3CCOCC3)ccc2O)cc1	PRMT1 inh 32 (no result: GSTO1 counter, RBBP9 inh) | PRMT1 inh conf inactive
Nc1ccc2nc(C3CCCCC3)[nH]c2c1	none
COc1ccc(-c2cc(C(F)(F)F)nc(SCC(=O)NCc3ccco3)n2)cc1OC	none
Cc1cccc(-c2n[nH]c(=S)n2/N=C/C=C/c2ccco2)c1	PRMT1 inh 46 | PRMT1 inh conf inactive
CCN1CCN(C(=S)c2ccc([N+](=O)[O-])cc2)CC1	PRMT1 inh 34 | PRMT1 inh conf 35
CC(O)(c1cccs1)C(C(=O)O)c1ccccc1 (stereo not drawn)	none (no result: PAD4 inh, GSTO1 counter, RBBP9 inh)
CCCOc1ccc(NC(=O)CC2C(=O)OCC3CCCCN32)cc1 (stereo not drawn)	PRMT1 inh 36 (no result: GSTO1 counter, RBBP9 inh) | PRMT1 inh conf inactive
CCOC(=O)C(C)N1C(=O)S/C(=C\c2ccc(-c3ccccc3C(=O)O)o2)C1=O (stereo not drawn)	PRMT1 inh 29 (no result: RBBP9 inh) | PRMT1 inh conf inactive
Cc1ccc(S(=O)(=O)Nc2ccc(Br)cc2C(NCC(=O)O)c2ccccc2)cc1 (stereo not drawn)	none
C/C=C/COC(=O)c1[nH]c2c(c1C)C(=O)CC(c1ccco1)C2 (stereo not drawn)	PRMT1 inh 43 | PRMT1 inh conf inactive
O=C(C=Cc1ccccc1)c1ccc([N+](=O)[O-])cc1	none (no result: PAD4 inh, GSTO1 counter, RBBP9 inh)
CCOC(=O)c1[nH]c(C)c(C(=O)Nc2cc(Cl)ccc2C)c1C	none
COc1ccccc1Cc1c(-c2ccco2)nc2ccc(Cl)cn12	PRMT1 inh 28.4 (no result: PAD4 inh, GSTO1 counter, RBBP9 inh) | PRMT1 inh conf inactive
CC(C)(C)c1cc(C(=S)N2CCN(CCO)CC2)cc(C(C)(C)C)c1O	PRMT1 inh 27 | PRMT1 inh conf inactive
CC(C)(C)c1ccc(Oc2ccc(N)cn2)cc1	none
Brc1ccc(-c2nn3c(-c4ccco4)nnc3s2)o1	PRMT1 inh 53 | PRMT1 inh conf inactive
CN1CCN(NC(=O)CN2C(=O)S/C(=C\c3c(Cl)cccc3Cl)C2=O)CC1	PRMT1 inh 26.2 | PRMT1 inh conf inactive
O=C(CSc1nccc(=O)[nH]1)Nc1ccc(S(=O)(=O)N2CCOCC2)cc1	PRMT1 inh 49 | PRMT1 inh conf inactive
CCN(CC)C(=O)CSc1ncnc2c1nnn2-c1ccc(OC)cc1	none (no result: PRMT1 inh, SIAE inh)
COc1ccc(C2CC(c3c(O)cc(C)oc3=O)=NCCS2)c(OC)c1 (stereo not drawn)	none (no result: PRMT1 inh, SIAE inh)
CCCCN1C(=O)C(O)(CC(=O)c2c(C)coc2C)c2ccccc21 (stereo not drawn)	none
Clc1ccc(-c2ccc(C=Nc3ccc(N4CCOCC4)cc3)o2)c(Cl)c1	none
COc1cccc(C2C3(C#N)C(N)=NC(OC)(OC)C23C#N)c1 (stereo not drawn)	none
O=C(CCNc1cccc(F)c1)c1cccc([N+](=O)[O-])c1	PRMT1 inh 41 | PRMT1 inh conf 27
Nc1c(C(=O)C2CC2)sc2nc(-c3cccs3)cc(C(F)(F)F)c12	PRMT1 inh 32 | PRMT1 inh conf inactive
COc1ccc(NC(=O)c2c(C(F)(F)F)nn(C)c2Cl)cc1	none
COc1ccc(N2C(=O)CC(Sc3n[nH]c(-c4ccccc4)n3)C2=O)cc1 (stereo not drawn)	PRMT1 inh 30 | PRMT1 inh conf 75
CCOc1ccc(N2C(=O)CC(Cc3cc(C)cc(C)c3)C2=O)cc1 (stereo not drawn)	none (no result: PAD4 inh, GSTO1 counter, RBBP9 inh)
FC(F)(F)c1ccc(Cl)c(-n2c(-c3ccco3)n[nH]c2=S)c1	none (no result: PAD4 inh, GSTO1 counter, RBBP9 inh)
COC(=O)[C@H](C)NC(=O)Nc1ccc(C)c(C)c1	none
CC(C(=O)NCC(=O)Nc1ccc(F)c(F)c1F)N1CCN(c2ccc(O)cc2)CC1 (stereo not drawn)	PRMT1 inh 28 (no result: GSTO1 counter, RBBP9 inh) | PRMT1 inh conf inactive
COC(=O)C(CC(=O)c1ccc(Br)cc1)n1nc(C)cc1C (stereo not drawn)	PRMT1 inh 77 (no result: RBBP9 inh) | PRMT1 inh conf inactive
Nc1c(C(=O)Nc2nc3ccccc3s2)sc2nc(-c3cccs3)ccc12	none (no result: PRMT1 inh, SIAE inh)
CC(C)C[C@H]1CNC(=S)N1CC1CCCN1C[C@H](CC(C)C)N1C[C@H](Cc2ccccc2)N(CC2CCCCCC2)C1=S (stereo partly drawn)	PRMT1 inh 31 (no result: PAD4 inh, GSTO1 counter, RBBP9 inh) | PRMT1 inh conf inactive
N#CC1=C(S)N(c2ccccc2)C(c2ccc(-c3ccc(Cl)c(Cl)c3)o2)NC1=O (stereo not drawn)	none
CCOc1ccc(/C=N/NC(=O)c2cc3c(OC)cccc3[nH]2)cc1	none (no result: RBBP9 inh)
Cc1csc(=O)n1CC(=O)OCc1nnc(-c2ccc([N+](=O)[O-])cc2)o1	none (no result: GSTO1 counter, RBBP9 inh)
CN(Cc1ccccc1)C(=O)c1cccc(NC(=O)Cc2ccc(NC(=O)C3CCCN(S(=O)(=O)c4cccc([N+](=O)[O-])c4)C3)cc2)c1 (stereo not drawn)	none (no result: PAD4 inh, GSTO1 counter, RBBP9 inh)
O=S(=O)(C/C(=C/CO)S(=O)(=O)c1ccccc1)c1ccccc1	PRMT1 inh 28.7 | PRMT1 inh conf inactive
O=C(Nc1ccc(-n2cnnn2)cc1)c1cn2ccccc2n1	none (no result: PRMT1 inh, SIAE inh)
Cc1ccc(C2=NN=C(NC(=O)C(F)(F)F)SC2)cc1	PRMT1 inh 58 (no result: PAD4 inh, GSTO1 counter) | PRMT1 inh conf 61
CCc1ccc(NC(=O)COn2nnc3ccc(S(=O)(=O)N(C)C)cc32)cc1	none
Cc1cc(C)n(-c2ccc(C(=O)Nc3ccc(S(=O)(=O)N(C)C)cc3)cc2)n1	none
Cc1ccnc(SCC(=O)c2ccc([N+](=O)[O-])cc2)n1	none
O=C1N[C@@H](Cc2ccccc2)COC(=O)[C@@H](Cc2ccc(F)cc2)C/C=C\C[C@@H]1CC(=O)N(CCO)Cc1ccccc1	none (no result: GSTO1 counter, RBBP9 inh)
Cc1cc(C)nc(SCC(=O)c2ccc([N+](=O)[O-])cc2)n1	PRMT1 inh 37 | PRMT1 inh conf inactive
Cc1ccc(NC(=O)CSc2ccc(-c3ccccn3)nn2)c(C)c1	none (no result: RBBP9 inh)
CCc1ccc[n+](-c2[nH]c(=O)sc2/C=N/N=C(\[O-])c2ccncc2)c1	none (no result: RBBP9 inh)
CN(C)CCNc1ccc2ncn3c4ccc(O)cc4c(=O)c1c23	PRMT1 inh 67.4 (no result: PAD4 inh, GSTO1 counter, RBBP9 inh) | PRMT1 inh conf 88.2
CC(=NNC(=S)N1CCCCCC1)c1cccc2cccnc12	PRMT1 inh 26 (no result: PAD4 inh, GSTO1 counter, RBBP9 inh) | PRMT1 inh conf inactive
Oc1ccc(N2CCN(CC(O)c3ccccc3)CC2)cc1 (stereo not drawn)	PRMT1 inh 28 (no result: RBBP9 inh) | PRMT1 inh conf inactive
COc1ccccc1NC(=O)CSC(N)=O	PRMT1 inh 81 | PRMT1 inh conf 93
OCCN1CCN(C(=S)c2ccc(Cl)cc2)CC1	PRMT1 inh 32 | PRMT1 inh conf 40
Cc1ccc(CNC(=O)CCS(=O)(=O)c2cc(Br)cc3c2N(C(=O)C2CC2)CC3)o1	PRMT1 inh 48 | PRMT1 inh conf inactive
COC(=O)Nc1nc(-c2cc(Cl)ccc2Cl)cs1	none
C#CCOCCOCCOCCNc1nc(N2CCN(C(=O)[C@H]([C@@H](C)CC)n3cc(CCCCN)nn3)CC2)nc(N2CCN(C(=O)[C@H](C)n3cc(CCCN=C(N)N)nn3)CC2)n1	none (no result: RBBP9 inh)
Cc1ccc(S(=O)(=O)NC(=O)Nc2cccc(C)n2)cc1	none
CC(C)CN1CCN(CC#Cc2ccccc2)CC1CCO (stereo not drawn)	none
C=CCN1C(=O)/C(=c2\sc3nc(=O)c(Cc4ccccc4Cl)nn3c2=O)c2ccccc21	PRMT1 inh 27 | PRMT1 inh conf inactive
Cc1nc(C(=O)NC2CCCCC2)sc1C1(C)CC(c2cccnc2)=NO1 (stereo not drawn)	none (no result: PRMT1 inh, SIAE inh, RBBP9 inh)
CCN(CC)CCCN1C=C2C(=O)C(C)(OC(=O)CCC(=O)OC)C(=O)C(Br)=C2C=C1c1ccc(OC)cc1 (stereo not drawn)	none (no result: RBBP9 inh)
